The test system of series [1] is Mus musculus. Kind of series: Antidiabetic activity in C57BL/6 mouse assessed as reduction in blood glucose level at 25 nmol/kg, ip treated 30 mins prior to glucose challenge measured after 120 mins by IPGTT. Format: functional, organism-based. In a few lines: (§1)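 Male C57BL/6 mice, 6 weeks old, fasted overnight (12 h), n = 6/group; given 25 nmol/kg or saline i.p., then i.p. glucose challenge (2.0 g/kg) 30 min later, set as 0 h. Glucose challenges were repeated at 6 h intervals to mimic three meals a day. Blood glucose was followed and AUC calculated.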

For series [2], the system named is Rattus norvegicus. Kind of series: Antidiabetic activity in Sprague-Dawley rat assessed as blood glucose level at 25 nmol/kg, ip treated 30 mins prior to glucose challenge measured at 15 mins interval for 180 mins by OGTT (reference value: 13.8 +/- 1.31 nmol/L). It is filed as functional.
Series [3] concerns Rattus norvegicus. Kind of series: Antidiabetic activity in Sprague-Dawley rat assessed as time required to increase in plasma insulin level at 25 nmol/kg, ip treated 30 mins prior to glucose challenge by ELISA. It is filed as functional. In a few lines: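 Male SD rats (200–250 g), fasted 12 h, n = 6/group, received 25 nmol/kg i.p. or saline 30 min before an oral glucose load (10 g/kg, set as 0 min). EDTA plasma insulin was measured by rat insulin ELISA.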
On the technique in general: In an ELISA, binding on a coated surface is turned into a signal by an enzyme label.

For series [4], the system named is INS1. Kind of series: Cytoprotective activity against STZ-induced oxidative stress in rat INS-1 cells assessed as reduction in apoptosis at 10 nM after 24 hrs by Annexin-V-FITC/propidium iodide staining based flow cytometric analysis. Format: functional, cell-based. Put shortly: (§2)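 INS-1 cells, about 5000/well, were seeded for 24 h, then exposed to glucolipotoxic medium, 50 µM H2O2 or 1 µM STZ, plus peptide at 10 nM, for 24 h. Apoptosis was analyzed by flow cytometry; triplicate, repeated three times.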

A short description of series [5]: Stability of the compound in Sprague-Dawley rat plasma by LC-MS/MS analysis. It is filed as ADME, cell-free. Put shortly:
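Compounds were incubated in plasma from adult male SD rats at 37 °C for up to 72 h. Samples at each time point underwent solid-phase extraction and LC-MS/MS analysis to follow degradation and derive half-life.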

In series [6] the test system is Mus musculus. Kind of series: Antidiabetic activity in STZ/diet-induced obese C57BL/6 mouse assessed as reduction in body weight gain at 25 nmol/kg, ip administered daily for 4 weeks measured daily during compound dosing. Format: functional, organism-based. Put shortly:
(§3)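 Male C57BL/6J DIO mice on high-fat diet were treated for 4 weeks with saline as control; LFD-fed mice (n = 6/group) were used as normal reference. Water intake, food intake and body weight were recorded daily. Terminal serum leptin and adiponectin were measured by ELISA. TC, TG, HDL, LDL, ALT and AST were measured on a clinical chemistry analyzer.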

Series [7] relates to Mus musculus. Kind of series: Hypoglycemic activity in STZ-induced diabetic Kunming mouse model assessed as time required to reduce blood glucose level of […] at 25 nmol/kg, ip administered as single dose. Format: functional. In a few lines: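 Non-fasted STZ-diabetic Kunming mice with free access to food and water received a single i.p. injection (25 or 150 nmol/kg) or saline; n = 6/group. Blood glucose was followed over time.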

The subject of series [8] is Mus musculus. Kind of series: Antidiabetic activity in STZ/diet-induced obese C57BL/6 mouse assessed as reduction in food intake at 25 nmol/kg, ip measured after 6 hrs relative to control. Format: functional. Also on record: scale not given: the % may be the effect or the level left. Put shortly: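 Acute study in fasted mice given an i.p. dose; food intake was measured at 6 h after administration.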

Series [9] has as its system Mus musculus. Kind of series: Antidiabetic activity in STZ/diet-induced obese C57BL/6 mouse assessed as reduction in size of brown adipocytes at 25 nmol/kg, ip administered daily for 4 weeks measured post last dose. It is filed as functional, organism-based.
For series [10], the system named is Mus musculus. Kind of series: Antidiabetic activity in STZ/diet-induced obese C57BL/6 mouse assessed as reduction in serum ALT level at 25 nmol/kg, ip administered daily for 4 weeks measured post last dose. Format: functional, organism-based. In a few lines:
as §3

For series [11], the system named is Mus musculus. Kind of series: Antidiabetic activity in STZ-induced diabetic Kunming mouse model assessed as fasting blood glucose level at 25 nmol/kg, ip administered once daily for 3 weeks measured at 5 days interval for 21 days during compound dosing (reference value: […]). It is filed as functional. Put shortly: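 STZ diabetes induced with 40 mg/kg/day i.p. for 5 consecutive days after overnight fasting. Mice with fasting glucose ≥11.1 mM were grouped by matched body weight and dosed 25 nmol/kg i.p. once daily for 3 weeks; saline served as control. Fasting plasma glucose was measured every five days, and HbA1c at day 24; n = 6/group.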

Series [12] has as its system Mus musculus. Kind of series: Hypoglycemic activity in STZ-induced diabetic Kunming mouse model assessed as time required to reduce blood glucose level of […] at 150 nmol/kg, ip administered as single dose. It is filed as functional. Put shortly:
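Non-fasted STZ-diabetic Kunming mice with free access to food and water received a single i.p. injection (25 or 150 nmol/kg) or saline; n = 6/group. Blood glucose was followed over time. Euglycemic duration was defined as time below 8.35 mmol/L, and glucose AUC0–36h was calculated.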

Series [13] concerns INS1. Kind of series: Cytoprotective activity against H2O2-induced glucolipotoxicity in rat INS-1 cells assessed as increase in cell viability at 1 to 100 nM after 24 hrs by MTT assay. It is filed as functional, cell-based. Put shortly:
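INS-1 cells, about 5000/well, were seeded for 4 h, then stressed with one of: glucolipotoxic medium (25 mM glucose + 0.4 mM oleate-BSA), 50 µM H2O2 or 1 µM STZ. Peptide (1, 10 or 100 nM) was added and cells were incubated 24 h. Viability was read by MTT (200 µg/mL, 3 h, 37 °C), formazan dissolved in DMSO, A570. Triplicate, repeated three times.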

Series [14] deals with INS1. Kind of series: Cytoprotective activity against H2O2-induced glucolipotoxicity in rat INS-1 cells assessed as reduction in apoptosis at 10 nM after 24 hrs by Annexin-V-FITC/propidium iodide staining based flow cytometric analysis. It is filed as functional, cell-based. Put shortly:
as §2

For series [15], the system named is Mus musculus. Kind of series: Antidiabetic activity in STZ-induced diabetic Kunming mouse model assessed as increase in islet beta-cell area 25 nmol/kg, ip administered once daily for 3 weeks measured post last dose by hematoxylin and eosin staining based assay. Format: functional, organism-based. Put shortly: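 STZ-diabetic mice were dosed 25 nmol/kg i.p. once daily; normal mice and saline-treated mice served as references. After 21 days the pancreas was fixed, sectioned at 5 µm and stained with H&E. Islet area was measured by manually tracing the islet perimeter; n = 6/group.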

Series [16] concerns Mus musculus. Kind of series: Antidiabetic activity in STZ/diet-induced obese C57BL/6 mouse assessed as reduction in size of white adipocytes at 25 nmol/kg, ip administered daily for 4 weeks measured post last dose. It is filed as functional, organism-based.
In series [17] the test system is Mus musculus. Kind of series: Antidiabetic activity in C57BL/6 mouse assessed as reduction in blood glucose level at 25 nmol/kg, ip treated 30 mins prior to glucose challenge measured up to 90 mins by IPGTT. Format: functional, organism-based. In a few lines:
as §1

The test system of series [18] is Mus musculus. Kind of series: Antidiabetic activity in STZ/diet-induced obese C57BL/6 mouse assessed as reduction in serum total cholesterol level at 25 nmol/kg, ip administered daily for 4 weeks measured post last dose. Format: functional, organism-based. In a few lines:
as §3

The target of another series is Albumin (Homo sapiens, UniProt P02768). Kind of series: Binding affinity to human serum albumin after 3 hrs by LC-MS/MS analysis. Also on record: concentration or dose not given beside the values. Put shortly:
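HSA was coupled to NHS-activated Sepharose (6–7 mg HSA/mL wet resin); an inactivated albumin-free resin served as control. Peptide (100 µg/mL in PBS) was incubated with each resin for 3 h at 25 °C. After centrifugation, unbound peptide in the supernatant was quantified by LC-MS/MS.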

Series [19] deals with Mus musculus. Kind of series: Antidiabetic activity in STZ/diet-induced obese C57BL/6 mouse assessed as reduction in serum AST level at 25 nmol/kg, ip administered daily for 4 weeks measured post last dose. Format: functional, organism-based. Put shortly: as §3

Each structure is given as a SMILES string. Activity calls are given as the source filed them.

Albumin, sequence (P02768 whole entry): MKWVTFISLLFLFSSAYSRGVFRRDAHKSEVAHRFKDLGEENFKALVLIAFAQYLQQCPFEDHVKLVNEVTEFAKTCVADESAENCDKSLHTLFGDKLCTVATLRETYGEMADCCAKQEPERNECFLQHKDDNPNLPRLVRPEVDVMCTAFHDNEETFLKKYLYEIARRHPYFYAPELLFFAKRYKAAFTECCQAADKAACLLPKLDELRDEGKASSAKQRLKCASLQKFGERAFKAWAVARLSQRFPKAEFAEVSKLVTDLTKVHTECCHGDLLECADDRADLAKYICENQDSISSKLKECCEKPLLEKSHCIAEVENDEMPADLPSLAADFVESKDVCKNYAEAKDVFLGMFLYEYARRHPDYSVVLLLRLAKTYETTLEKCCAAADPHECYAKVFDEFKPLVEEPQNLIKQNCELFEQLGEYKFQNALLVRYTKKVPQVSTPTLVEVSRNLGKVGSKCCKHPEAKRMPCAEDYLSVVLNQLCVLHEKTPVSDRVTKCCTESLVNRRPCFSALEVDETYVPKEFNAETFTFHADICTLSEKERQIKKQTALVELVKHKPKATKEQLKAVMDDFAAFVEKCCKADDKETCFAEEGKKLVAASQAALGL

Consider `CC[C@H](C)[C@H](NC(=O)[C@H](Cc1ccccc1)NC(=O)[C@H](CCC(=O)O)NC(=O)[C@H](CCCCN)NC(=O)[C@H](C)NC(=O)[C@H](C)NC(=O)[C@H](CCC(N)=O)NC(=O)CNC(=O)[C@H](CCC(=O)O)NC(=O)[C@H](CC(C)C)NC(=O)[C@H](Cc1ccc(O)cc1)NC(=O)[C@H](CO)NC(=O)[C@H](CO)NC(=O)[C@@H](NC(=O)[C@H](CC(=O)O)NC(=O)[C@H](CO)NC(=O)[C@@H](NC(=O)[C@H](Cc1ccccc1)NC(=O)[C@@H](NC(=O)CNC(=O)[C@H](CCC(=O)O)NC(=O)CNC(=O)[C@@H](N)Cc1cnc[nH]1)[C@@H](C)O)[C@@H](C)O)C(C)C)C(=O)N[C@@H](C)C(=O)N[C@@H](Cc1c[nH]c2ccccc12)C(=O)N[C@@H](CC(C)C)C(=O)N[C@H](C(=O)N[C@@H](CCCCN)C(=O)NCC(=O)N[C@@H](CCCNC(=N)N)C(=O)N[C@@H](CSC1CC(=O)N(CCCCCCCCCCCC(=O)O)C1=O)C(N)=O)C(C)C` (stereo not given in full), for which the outcome with Mus musculus [1], in the series on INS1 [4], with Mus musculus [6], in the series on Mus musculus [9], in the series with Mus musculus [10] and with INS1 [13] was Active. For the same molecule, the result in the series on INS1 [14], in the series with Mus musculus [15], with Mus musculus [16], in the series on Mus musculus [18] and in the series on Mus musculus [19] was Active. Moreover, the Activity in the series with Rattus norvegicus [2] is 6.7e+06 nmol/L; in the series with Mus musculus [8], “<=34.5%”; in the series on Mus musculus [11], 1.07e+07 nmol/L; at Albumin, 62.4%. Further, the results for the Time with Rattus norvegicus [3], in the series with Mus musculus [7] and in the series with Mus musculus [12] were 15 to 60 min, 9.7 h and 11.5 h, respectively. Besides, the Stability result in series [5] is listed as “Stable”. For the same molecule, the outcome in the series on Mus musculus [17] was inactive.

The values above are taken from ChEMBL document CHEMBL4219235, “Novel fatty acid chain modified GLP-1 derivatives with prolonged in vivo glucose-lowering ability and balanced glucoregulatory activity” (Bioorg Med Chem, 2018).
